Test results reported in ChEMBL document CHEMBL1154067, “Antiviral and cytotoxic activities of aminoarylazo compounds and aryltriazene derivatives” (Bioorg Med Chem, 2009).
The source made the active and inactive calls.

What was measured:
[1] = system: Respiratory syncytial virus; assay: Antiviral activity against Respiratory syncytial virus A2 infected in Vero-76 cells after 5 days by plaque reduction assay; assay type: functional, organism-based; settings: human respiratory syncytial virus, A2, Vero 76, 120 h
Poliovirus 1 = assay: Antiviral activity against Human poliovirus 1 strain Sabin after 2 days by plaque reduction assay; assay type: functional; settings: for EC50: Enterovirus C, 48 h
Vaccinia virus = assay: Antiviral activity against Vaccinia virus after 3 days by plaque reduction assay; assay type: functional, organism-based; settings: Orthopoxvirus vaccinia
Yellow fever virus = assay: Antiviral activity against Yellow fever virus infected in BHK-21 cells assessed as inhibition of virus-induced cytopathicity after 3 to 4 days by MTT assay; assay type: functional, organism-based
Coxsackievirus B2 = assay: Antiviral activity against Coxsackie virus type B2 virus infected in african green monkey Vero-76 cells after 3 days by plaque reduction assay; assay type: functional, organism-based; settings: Enterovirus B, Vero 76, 72 h
Outline: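 Vero 76 cells seeded at 2 × 10^5 cells/well, grown overnight to confluence at 37 °C in 5% CO2, then infected at 50–100 PFU/well. Unadsorbed virus removed. Overlay of DMEM with 1% inactivated FCS and 0.75% methylcellulose, with or without serial compound dilutions. After 3 days at 37 °C, fixed and stained with crystal violet in PBS/50% ethanol; plaques counted. EC50 is the concentration reducing plaque number by 50%.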

[2] = system: Mammalian orthoreovirus 1; assay: Antiviral activity against Reovirus-1 infected in BHK-21 cells assessed as inhibition of virus-induced cytopathicity after 3 to 4 days by MTT assay; assay type: functional, organism-based; settings: Mammalian orthoreovirus 1, BHK-21
Outline: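 BHK-21 cells seeded at 5 × 10^4 cells/well, grown overnight to confluent monolayers at 37 °C in 5% CO2, then infected at m.o.i. 0.01 in serum-free medium. One hour later, MEM Earle's with 1% final inactivated FCS added, with or without serial compound dilutions. Viability read by MTT after 3–4 days at 37 °C. EC50 is the concentration giving 50% protection from cytopathogenicity.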

Human alphaherpesvirus 1 = assay: Antiviral activity against HSV1 infected in Vero-76 cells after 3 days by plaque reduction assay; assay type: functional, organism-based; settings: Human alphaherpesvirus 1, Vero 76, 72 h
[3] = system: Bovine viral diarrhea virus 1; assay: Antiviral activity against Bovine viral diarrhea virus infected in MDBK cells assessed as inhibition of virus-induced cytopathicity after 3 to 4 days by MTT assay; assay type: functional, organism-based; settings: Bovine viral diarrhea virus isolates and strains
[4] = system: Vesicular stomatitis virus; assay: Antiviral activity against Vesicular stomatitis virus after 2 days by plaque reduction assay; assay type: functional, organism-based
[5] = system: Human immunodeficiency virus 1; assay: Antiviral activity against HIV1 infected in human MT4 cells assessed as inhibition of virus-induced cytopathicity after 4 days by MTT assay; assay type: functional, organism-based
Vero = assay: Cytotoxicity against african green monkey Vero 76 cells by crystal violet staining; assay type: cell-based; settings: chlorocebus sabaeus, vero
Outline: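 Mock-infected Vero 76 seeded at 4 × 10^5 cells/mL, run in parallel with plaque assays, with or without serial compound dilutions. Cell number of monolayers determined by crystal violet staining. CC50 = concentration reducing viable cell number 50%.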

[6] = Cytotoxicity against MDBK cells after 48 to 96 hrs by MTT assay; assay type: cell-based, Bos taurus; settings: cattle, mdbk
Outline: (§1)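 Mock-infected cells in maintenance medium, MDBK at 6 × 10^5 and BHK at 1 × 10^6 cells/mL initial density, with or without serial compound dilutions. Run in parallel with antiviral assays. Viability by MTT after 48–96 h at 37 °C, 5% CO2. CC50 = concentration reducing viability 50%.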

[7] = Cytotoxicity against hamster BHK21 cells assessed as reduction in cell viability after 48 to 96 hrs by MTT assay; assay type: cell-based, Mesocricetus auratus, BHK-21; settings: bhk-21; outline: as §1
MT4 = assay: Cytotoxicity against human MT4 cells after 96 hrs by MTT assay; assay type: cell-based; settings: mt4, 96 h
Outline: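 Exponentially growing mock-infected MT-4 seeded at 1 × 10^5 cells/mL in RPMI-1640 with 10% FCS, penicillin and streptomycin. Incubated with or without serial compound dilutions at 37 °C, 5% CO2. Viability by MTT after 96 h. CC50 = concentration reducing viability 50%.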

Row | SMILES | EC50 [1] [µM] | Activity (Poliovirus 1) | Activity (Vaccinia virus) | EC50 (Yellow fever virus) [µM] | EC50 (Coxsackievirus B2) [µM] | EC50 [2] [µM] | EC50 (Human alphaherpesvirus 1) [µM] | EC50 [3] [µM] | Activity [4] | inhibition [5] | CC50 (Vero) [µM] | CC50 [6] [µM] | CC50 [7] [µM] | CC50 (MT4) [µM] | EC50 (Poliovirus 1) [µM]
1 | Cc1c(/N=N/c2cccc(C(F)(F)F)c2)ccc(NC[C@@H]2CCCN3CCCC[C@H]23)c1C | > 80 | inactive | inactive | > 100 | > 80 | > 100 | > 80 | 7 | inactive | inactive | 80 | 52 | ≥ 100 | 77 | –
2 | CN(C)CCCNc1ccc(/N=N/c2cccc([N+](=O)[O-])c2)cc1 | > 25 | inactive | inactive | 7 | 11 | > 20 | 6 | 16 | inactive | inactive | 25 | 33 | 20 | 14 | –
3 | Fc1ccc(F)c(/N=N/Nc2cc(F)ccc2F)c1 | 8 | – | inactive | > 100 | 50 | > 100 | > 100 | > 100 | inactive | inactive | ≥ 100 | > 100 | > 100 | ≥ 100 | > 100
4 | c1ccc(CN/N=N/c2ccccc2)cc1 | > 100 | – | inactive | > 100 | > 100 | > 100 | > 100 | > 100 | inactive | inactive | 100 | > 100 | > 100 | 42 | > 100
5 | CN(Cc1ccccc1)/N=N/c1ccccc1 | > 100 | – | inactive | > 100 | > 100 | > 100 | > 100 | > 100 | inactive | inactive | ≥ 100 | > 100 | > 100 | ≥ 100 | > 100
6 | O=c1cnn([C@@H]2O[C@H](CO)[C@@H](O)[C@H]2O)c(=O)[nH]1 [6-AZAURIDINE] | – | – | – | – | > 20 | > 100 | > 20 | > 100 | – | – | 20 | > 100 | > 100 | – | > 20
7 | COc1c(C)c2c(c(O)c1C/C=C(\C)CCC(=O)O)C(=O)OC2 [MYCOPHENOLIC ACID] | 0.6 | – | – | > 100 | > 13 | > 100 | > 13 | > 42 | – | – | ≥ 13 | 42 | > 100 | 0.2 | > 13
8 | O=[N+]([O-])c1cccc(/N=N/Nc2cccc([N+](=O)[O-])c2)c1 | > 100 | – | inactive | > 100 | > 100 | > 100 | > 100 | > 100 | inactive | inactive | > 100 | > 100 | > 100 | > 100 | > 100
9 | Cc1ccc(/N=N/N(CCCN(C)C)c2ccccc2)cc1 | > 100 | – | inactive | > 100 | > 100 | > 100 | > 100 | > 100 | inactive | inactive | 100 | > 100 | > 100 | 18 | > 100
10 | CN(/N=N/c1ccccc1)c1ccccc1 | 20 | – | inactive | > 100 | > 50 | > 100 | > 50 | > 100 | inactive | inactive | 50 | > 100 | > 100 | 55 | > 50
11 | Cc1ccc(/N=N/c2ccc(NCCCN(C)C)cc2)cc1 | > 50 | inactive | inactive | > 100 | > 50 | > 100 | > 50 | > 100 | inactive | inactive | 50 | > 100 | > 100 | 17 | –
12 | FC(F)(F)c1cccc(/N=N/c2ccc(NC[C@@H]3CCCN4CCCC[C@H]34)c3c2CCCC3)c1 | > 50 | inactive | inactive | > 14 | > 50 | > 14 | > 50 | 7 | inactive | inactive | 50 | 30 | 14 | 15 | –
13 | NCCCC[C@H](N)C(=O)Nc1cccc(-c2ccc(NC(=O)Nc3nc4ccccc4s3)nc2)c1 | – | – | – | – | – | – | – | 0.6 | – | – | – | – | – | – | –
14 | Brc1ccc(Cn2ccc3nc(-c4ccccc4)nc-3c2)cc1 | – | – | – | – | – | – | – | 0.03 | – | – | – | – | – | – | –
15 | c1ccc(/N=N/Nc2ccccc2)cc1 | ≥ 90 | – | inactive | > 100 | > 90 | > 100 | > 90 | > 100 | inactive | inactive | – | – | – | – | > 90
16 | CCCN(CCC)CCSc1n[nH]c2c3ccccc3nc-2n1 | – | – | – | – | – | – | – | 0.03 | – | – | – | – | – | – | –
17 | Cn1c2cc(N3CCN(c4ccccn4)CC3)c(N)cc2c(=O)c2c(O)cc(O)cc21 | – | – | – | – | – | – | – | 0.6 | – | – | – | – | – | – | –
18 | Clc1cccc(/N=N/N2CCCC2)c1 | > 100 | – | inactive | > 100 | > 100 | > 100 | > 100 | – | inactive | inactive | ≥ 100 | > 100 | > 100 | > 100 | ≥ 100
19 | Brc1cccc(/N=N/N2CCCCC2)c1 | > 85 | – | inactive | > 100 | > 85 | > 100 | > 85 | – | inactive | inactive | 85 | > 100 | > 100 | > 100 | > 85
20 | O=c1cccc2n1CC1CC2CN(/N=N/c2cccc([N+](=O)[O-])c2)C1 (stereo not drawn) | ≥ 90 | – | inactive | > 100 | > 90 | 80 | > 90 | – | inactive | inactive | 90 | > 100 | > 100 | > 100 | > 90
21 | c1ccc(/N=N/N2CCN(c3ccccc3)CC2)cc1 | 8 | – | inactive | > 100 | > 100 | > 100 | > 100 | – | inactive | inactive | ≥ 100 | > 100 | > 100 | 33 | > 100
22 | Brc1ccc(/N=N/N2CCCC2)cc1 | > 100 | – | inactive | > 100 | > 100 | > 100 | > 100 | – | inactive | inactive | ≥ 100 | > 100 | > 100 | > 100 | 51
